Among all 360,000 compounds or so, about 5,400 (1.5%) were called active. Many of the other results were omitted from the sample, so actives are more common in it than they were. Values without a mark were called inactive.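 How the source made its calls: active means inhibition above a per-plate cutoff, the mean inhibition of test compounds on that plate plus 3 SD (cut at about 49% in these data); inactive means the rest.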 Where a SMILES comes first, the peptide text is derived from it. The star is where a group is joined. Bz = O=C(c1ccccc1)*
The compounds below were run against Trace amine-associated receptor 1 (Homo sapiens) (UniProt Q96RJ0) (assay: human TAAR1 antagonists, primary screen, Fluo-8 calcium fluorescence, CHO RD-HGA16 cells (AID 624466;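 further: 0% = DMSO plus EC80 beta-PEA response and 100% = DMSO alone without agonist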)). Details: CHO RD-HGA16 TAAR1, Fluo-8 calcium fluorescence, antagonist; at 3 µM; hits give high values.
Outline: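 Test system – hTAAR1-expressing CHO RD-HGA16 cells, Gα16-coupled · Reagent – β-PEA at EC80 concentration, post-compound challenge · Compound dosing – 3 µM, single point · Timing – 140 s kinetic read after compound, 140 s after agonist · Detection – Fluo-8 intracellular calcium dye fluorescence, real-time kinetic reads · Control set – DMSO and EC80 PEA controls · Repeats – n of 1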

Sequence of Trace amine-associated receptor 1 (Homo sapiens) (Q96RJ0 whole entry, looked up, the tested form may be a part): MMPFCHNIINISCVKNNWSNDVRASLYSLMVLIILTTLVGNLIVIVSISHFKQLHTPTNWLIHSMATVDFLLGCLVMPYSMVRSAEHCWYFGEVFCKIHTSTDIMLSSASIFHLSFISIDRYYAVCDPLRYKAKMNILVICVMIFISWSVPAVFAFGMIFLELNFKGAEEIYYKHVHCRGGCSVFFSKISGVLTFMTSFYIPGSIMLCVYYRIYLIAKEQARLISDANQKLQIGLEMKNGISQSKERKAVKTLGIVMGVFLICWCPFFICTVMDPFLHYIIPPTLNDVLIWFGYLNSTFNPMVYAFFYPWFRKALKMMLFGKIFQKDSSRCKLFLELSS

Compound	inhibition
O=C(Nc1ccc2ccccc2c1)/C(=C\c1ccc2c(c1)OCO2)NC(=O)c1ccco1	12.7%
CCOc1ccc(-c2cc(C(=O)N/N=C/c3ccc(O)cc3)c3ccccc3n2)cc1	0.39%
CCCCCc1c(-c2ccc(OC)c(OC)c2)ncn1CCc1ccccc1OC	73.9% (active)
C/C(=N/Nc1nc(-c2ccccc2)c(CC(=O)O)s1)c1ccccc1	24.8%
CCCOc1ccc(F)cc1-c1cc(C(=O)Nc2ccc(F)cc2)[nH]n1	15.5%
COc1ccc(OC)c(CNC(=O)c2cc(=O)[nH]c3ccc(S(=O)(=O)N4CCCC4)cc23)c1	-12.7%
CC(=O)Nc1ccc(OCCC[n+]2cccc(C(=O)[O-])c2)cc1	10.6%
CCOC(=O)[C@]12CCCC=C1N(Cc1cccc3ccccc13)C(=O)[C@H](CC(=O)NCC13CC4CC(CC(C4)C1)C3)C2	-11.8%
CSC(=S)N/N=C/c1c[nH]c2ccccc12	88.6% (active)
Cc1ccc(S(=O)(=O)N(c2cccc(C)c2)C2CCS(=O)(=O)C2)cc1 (stereo not drawn)	-4.68%
O=S1(=O)CC(N2CCN(CCO)CC2)CN1Cc1cn(Cc2ccc(Cl)cc2)nn1 (stereo not drawn)	-8.26%
O=C1NC[C@@H](c2ccccc2)OC(=O)[C@H](Cc2ccc(F)cc2)CC/C=C/C[C@H]1CC(=O)N(CCO)Cc1ccccc1	74% (active)
Cc1cccn2cc(-c3cccc(S(=O)(=O)N4CCCCC4)c3)nc12	-29.1%
COc1cccc(CC2(CO)CCN(Cc3cnc(-c4cccc(C)c4)nc3)CC2)c1	5.01%
Oc1ccccc1N1CCN(c2ncnc3sc(-c4ccccc4)cc23)CC1	58.6% (active)
Cc1nc2nc(SCC(=O)c3ccccc3)[nH]c2cc1Br	-5.84%
O=C(NNC(=S)Nc1ccc(Br)cc1Cl)c1ccco1	-2.77%
CCOC(=O)N1CCN(C(=O)C[C@@H]2C[C@@]3(C(=O)OC)CC(C)(C)CC=C3N(Cc3ccco3)C2=O)CC1	-19%
Cc1ccc2cc(C)c(N3CCC(C)CC3)nc2c1	-22.1%
CC(C)c1ccc(OCC(O)Cn2cnc3ccccc32)cc1 (stereo not drawn)	-0.64%
O=C(NCc1ccc(F)cc1F)[C@@H]1CCCN1C(=O)[C@@H]1CCCN1C(=O)c1cccc(Cl)c1	-26.2%

Compound	inhibition
O=C(Nc1ccccc1N1CCOCC1)c1ccc(OCc2cscn2)cc1	29.3%
Cc1cccc(C)c1NC(=O)N1CC=C(n2c(=O)[nH]c3ccccc32)CC1	17.3%
COc1ccc(-c2ccc(CCC(=O)O)n2-c2ccc(O)cc2)cc1	-5.35%
Cc1ccc(SCC(=O)c2cc(C)c(OC(=S)N(C)C)c(C)c2)cc1	57% (active)
CCOC(=O)N(Cc1ccccc1)C1CC1	2.44%
CCCCC[C@H](C)N1C[C@@H](COCc2ccccc2)Oc2cc(N3CCC[C@@H]3CO)ccc2S1(=O)=O	-12.8%
O=C1C(Cl)=C(Oc2ccccc2)C(=O)c2ccccc21	50.9% (active)
Fc1ccc(Cn2nnnc2C(c2cccs2)N2CCCCCC2)cc1 (stereo not drawn)	50% (active)
COc1cccc(N2CCN(C(=O)Nc3ccc4c(c3)NC(=O)CO4)CC2)c1	11.5%
COc1cc(OC)cc(C(=O)OCC(=O)Nc2sccc2C(N)=O)c1	63% (active)
COc1ccc(CCNC(=O)COC(=O)Cc2ccccc2F)cc1	-11.5%
CN(c1ccccc1)S(=O)(=O)c1ccc(Cl)c(C(=O)OCC(N)=O)c1	-0.08%
O=C(NC(Cc1ccccc1)C(=O)N1CCCC1C(=O)O)c1ccccc1 (stereo not drawn) (Bz-Phe-Pro-OH; configuration not given here)	-24.6%
CCOC(=O)c1c(NC(=O)C2(C)Cc3ccccc3C(=O)O2)sc2c1CCCC2 (stereo not drawn)	-23.7%
Cc1ccc(OCCC(=O)OCC(=O)N2c3ccccc3NC(=O)C2(C)C)cc1	50.6% (active)
CCC(C(=O)Nc1c(C)cccc1C)n1c(-c2cc(C)cs2)nc2ccccc21 (stereo not drawn)	-17.6%
COc1cccc(CNc2nc(NCc3ccccc3OC)nc3ccsc23)c1	36.8%
CCCCOCCCNC(=O)C[C@@H]1C[C@@]2(C(=O)OCC)CCCC=C2N(CCC2=CCCCC2)C1=O	-7.17%
COC(=O)[C@]12C[C@H](CC(=O)NCc3ccccc3)C(=O)N(CCC3=CCCCC3)C1=C[C@H](C(C)(C)C)O[C@@H]2C	-44.8%
CO[C@@H]1CN(C)C(=O)c2cc(NC(=O)Nc3cc(F)ccc3F)ccc2OC[C@H](C)N(C(=O)c2ccccn2)C[C@@H]1C	-23.9%
O=C(CCS(=O)(=O)Cc1ccccc1)Nc1ccc2c(c1)OCCO2	-13.2%

Compound	inhibition
O=C(Nc1c(Cl)c(C2CC2)nn1-c1ccccc1)C(Cl)(Cl)Cl	-12.3%
CSCCC(NC(=O)COc1ccccc1)C(=O)OCc1ccc(Cl)cc1 (stereo not drawn)	22.9%
CCc1ccc(NC(=O)C(=O)N/N=C(\C)CC(=O)NCCOC)cc1	-6%
CCn1cc(CCC(=O)NCc2ccc(F)cc2)c2ccccc21	8.18%
Cc1cccc(C(=O)NCC(=O)OCC(=O)N(C)CC(=O)Nc2ccccc2Cl)c1	-23.2%
O=S(=O)(c1cccs1)N1CCCc2nc(-c3ccc(Br)cc3)ccc21	58% (active)
COc1ccc(CC(N)c2csc(NC(=O)NC(c3ccccc3)c3ccccc3)n2)cc1 (stereo not drawn)	12.4%
CC(=O)c1ccc(S(=O)(=O)NCC2CCN(C(=O)C(=O)c3cccs3)CC2)cc1	-6.62%
Cc1ccc(-n2c(C)cc(/C=N\NC(=O)CC(=O)NC(C)C)c2C)cc1	97.7% (active)
O=C(NCc1ccccc1)C(c1ccc(F)cc1)N1CCN(C(=O)C2CCCO2)CC1 (stereo not drawn)	-21.5%
CCN(CC)CCCC(C)n1c2nc(=O)[nH]c(=O)c-2nc2cc(Cl)ccc21 (stereo not drawn)	72% (active)
CCc1ccc2oc(-c3ccc(N)cc3)nc2c1	8.65%
Cc1[nH]c2ccccc2c1C(=O)c1cc([C@H](NC(=O)OC(C)(C)C)C(C)C)sc1N	-5.4%
NCCCNC(=S)NCCCN(Cc1ccc(Cl)cc1)c1ccc(Br)cn1	0.12%
O=C(Cc1ccccc1)Nc1cccc(C(=O)N/N=C/c2ccco2)c1	7.95%
COC(=O)c1c(-c2ccc(OC)cc2)c2c(c3c4ccccc4n(S(=O)(=O)c4ccc(C)cc4)c13)C(=O)N(C)C2	-15.3%
O=C(CSc1nc(-c2ccco2)cc(C(F)(F)F)n1)N1CCc2ccccc2C1	-4.26%
C/C=N/N(c1ccccc1)c1ccccc1	-13.2%
COc1cccc(CNc2nc(NCc3cccs3)nc3ccsc23)c1	76.6% (active)
O=C(CSc1nc2cccc(F)c2c(=O)n1-c1ccccc1)Nc1ccc2c(c1)CCC2	-17.1%
CC(C)(C)C(=O)Nc1ccc(C(=O)N/N=C/c2ccccc2OC(=O)c2ccc(Cl)cc2Cl)cc1	26.4%

Compound	inhibition
CN=C1SC(CC(=O)Nc2ccc(C(=O)O)cc2)C(=O)N1C (stereo not drawn)	-12.5%
CSCc1ccc(C(=O)Nc2cc(C)cc(C)c2)cc1	16.7%
Cc1cc(Cl)ccc1OCCCC(=O)Nc1cccc(-n2cnnn2)c1	53% (active)
O=C(NCCN1CCOCC1)c1cc(Sc2cccc(Cl)c2)nc2ccccc12	-6.08%
CC(C)CNc1cccc2c1S(=O)(=O)N[C@H](CC(C)C)CO2	-8.78%
Cc1ccc(S(=O)(=O)N2CCCC2C(=O)NCc2ccco2)cc1 (stereo not drawn)	-5.82%
CCC(C)c1ccc(NC(=O)COC(=O)C2CCCC2)cc1 (stereo not drawn)	5.25%
Nc1ccn([C@@H]2O[C@H](C(=O)N[C@H]3CCCCNC3=O)[C@@H](O)[C@H]2O)c(=O)n1	21.5%
CCCOc1ccc(F)cc1-c1cc(C(=O)NCc2ccc(F)cc2)[nH]n1	53.6% (active)
COc1ccc(S(=O)(=O)N2CCOC2CNC(=O)C(=O)NCc2ccncc2)cc1C (stereo not drawn)	-15.9%
CN[C@H]1C[C@H]2c3[nH]c4c(-c5ccccc5)cccc4c3CCN2C(=O)[C@H]1[C@H](C)O	15.3%
CCCN1C(=O)c2[nH]nc(-c3ccccc3)c2C1c1ccccc1 (stereo not drawn)	-18.5%
CC(C)(C)OC(=O)CNC(=O)c1[nH]cnc1C(=O)N[C@@H](Cc1ccccc1)C(=O)OCc1ccccc1	51.3% (active)
COc1ccc(C(=O)Oc2ccc(-c3nnco3)cc2)cc1S(=O)(=O)N1CCOCC1	60.2% (active)
COCCCNC(=O)C[C@H]1C[C@@]2(C(=O)OC)C(=C[C@H](C(C)(C)C)O[C@@H]2C)N(Cc2ccc3c(c2)OCO3)C1=O	-10.8%
COc1ccc(CNS(=O)(=O)c2cc(Br)ccc2Br)cc1	-2.96%
Cc1ccc2nc(-c3ccc(CN4CCC(n5cc(-c6ccccc6)[nH]c5=O)CC4)cc3)c(-c3ccccc3)nc2c1	14.1%
COc1ccc(CNC(=O)CN(Cc2ccccc2Cl)C(=O)c2csnn2)cc1	10.7%
COc1cccc(NC(=O)Nc2ccc(F)cc2)c1	14.5%
COCc1cc(N2CCN(C(=O)OC(C)(C)C)C[C@@H]2C)ccc1N1CCN(Cc2ccccc2)[C@H](C)C1	-3.16%

From PubChem BioAssay AID624466 (The Scripps Research Institute Molecular Screening Center, 2012)
